ASAP1 inh – inhibitors of human ASAP1 ArfGAP activity | ASAP1-stimulated ARF1 GTP hydrolysis, GDP FP detection | Q9ULH1 | inhibition, % at 16.5 µM | 360,000 tested, 0.19% active; in the data active means inhibition above about 25%;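 further: 0% = vehicle with enzyme and substrate and 100% = no enzyme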
Target sequence (Q9ULH1 325-724 limits assumed): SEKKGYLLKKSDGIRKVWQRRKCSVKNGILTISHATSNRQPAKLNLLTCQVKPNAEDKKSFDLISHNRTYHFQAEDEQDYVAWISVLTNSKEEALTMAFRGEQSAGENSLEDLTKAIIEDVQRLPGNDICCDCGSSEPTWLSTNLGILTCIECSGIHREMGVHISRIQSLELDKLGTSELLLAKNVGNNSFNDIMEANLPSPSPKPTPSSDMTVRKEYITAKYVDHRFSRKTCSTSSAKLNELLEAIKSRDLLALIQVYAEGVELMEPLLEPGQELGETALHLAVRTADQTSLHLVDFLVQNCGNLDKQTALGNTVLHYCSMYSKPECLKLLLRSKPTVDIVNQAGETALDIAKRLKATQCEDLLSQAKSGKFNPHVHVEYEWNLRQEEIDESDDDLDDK
MsrA inh – inhibitors of bovine MsrA; inhibition, % at 15.5 µM; purified bovine MsrA, absorbance read-out; 360,000 tested, 0.75% active; in the data active means inhibition above about 4.5%;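 further: 0% = vehicle wells with enzyme and 100% = reference inhibitor wells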
MsrA act – activates bovine MsrA enzyme. purified bovine MsrA, absorbance read-out. activation, % at 10.6 µM. 360,000 tested, 0.3% active; in the data active means activation above about 7.5%;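 further: 0% = vehicle and 100% = reference activator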
ARFGAP1 inhibitor – inhibits rat ARF GTPase activating protein 1; Arfgap1-stimulated ARF1 GTP hydrolysis, GDP FP detection; inhibition, % at 16.5 µM; 360,000 tested, 0.26% active; AID 651572;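 active means inhibition above a per-plate limit, mean inhibition of low control wells plus 3 SD, cut at about 25% in these data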;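 further: 0% = DMSO wells with enzyme and 100% = wells lacking Arfgap1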
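Repeats: one replicate per compound; assay system: rat Arfgap1 catalytic domain, aa 1-136; times: enzyme reaction 120 min at 25 °C after 20 min preincubation; detection: FP of antibody-bound GDP Alexa 633 tracer, ex 620/em 688 nm; benchmarks: high control wells lacking Arfgap1, low control full reaction with DMSO; reagent: human ARF1(Δ1-17)-GTP substrate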
ASAP1 GAP conf – ASAP1 inhibition confirmed; shares compounds with ASAP1 inh; ASAP1-stimulated Arf1 GTPase, GDP fluorescence polarization; inhibition, % at 16.5 µM; 620 tested, 37% active; AID 624431;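 active means mean inhibition over triplicates exceeds the hit threshold derived for the earlier primary screening run, cut at about 25% in these data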
ARFGAP1 inh conf – rat ARFGAP1 inhibition, confirmed. AID 651608. inhibition, % at 16.5 µM. ARFGAP1-stimulated ARF1 GTP hydrolysis, GDP tracer FP. 890 tested, 30% active. shares compounds with ARFGAP1 inhibitor;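 active means average inhibition over triplicates above the hit cutoff set in the earlier primary screen, cut at about 25% in these data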;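 further: 0% = Arfgap1 plus ARF1-GTP with DMSO and 100% = wells lacking Arfgap1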
* marks the source's active call; other numbers are inactive results. Rows were chosen to be rich in hits. Some 1.4% of all compounds tested hit in one or more screens of this group.

How did CCN1CCN(Cc2ccc(NC(=O)c3cccc(-c4ccc5nc(NC(=O)C6CC6)sc5n4)c3)cc2C(F)(F)F)CC1 do in these assays?
ASAP1 inh: 27*; MsrA inh: 1; ARFGAP1 inhibitor: 57*; ASAP1 GAP conf: 40*; ARFGAP1 inh conf: 51*

What do the screens show for `CC1=CC2=NC(=O)/C(=C\c3ccc(-c4cccc(Cl)c4)o3)C(=N)N2O1`?
ASAP1 inh: 58*; MsrA inh: -1; MsrA act: -3; ARFGAP1 inhibitor: 41*; ASAP1 GAP conf: 87*; ARFGAP1 inh conf: 131*

What do the screens show for `Nc1ccc2ccc(O)cc2c1`?
ASAP1 inh: 0; MsrA inh: 0; MsrA act: -4; ARFGAP1 inhibitor: 10

Results for Cc1ccc2c(c1)N(CC(=O)NC(C)CCc1ccccc1)C(=O)c1cccnc1O2 (configuration not stated) ?
ASAP1 inh: 1; MsrA inh: -1; MsrA act: -3; ARFGAP1 inhibitor: -1

What do the screens show for `O=C(/C=C/c1ccc(O)c(O)c1)O[C@@H]1C[C@](O)(C(=O)O)C[C@@H](O)[C@H]1O`?
ASAP1 inh: 3; MsrA inh: 3; MsrA act: -4; ARFGAP1 inhibitor: 5

Results for Cc1nc2ccc(S(=O)(=O)Nc3ccc(-c4nc5cccnc5s4)cc3)cc2s1 ?
ASAP1 inh: 28*; MsrA inh: 3; MsrA act: -8; ARFGAP1 inhibitor: 4; ASAP1 GAP conf: 19

Results for COC(=O)c1ccc(C2/C(=C(\O)c3ccc4c(c3)OCCO4)C(=O)C(=O)N2CCCN2CCOCC2)cc1 (configuration not stated) ?
ASAP1 inh: 0; MsrA inh: 1; MsrA act: 2; ARFGAP1 inhibitor: -11

What do the screens show for `CC(=O)Nc1c(NC(=O)CC#N)[nH]c2c(c1=O)c(=O)n(C)c(=O)n2C`?
ASAP1 inh: 3; MsrA inh: 1; MsrA act: -5; ARFGAP1 inhibitor: 12

How did CN(C)CCNC(=O)c1cccc(-c2cnc3c(NC=O)cc(/C=C/c4ccccc4)cn23)c1 do in these assays?
ASAP1 inh: 42*; MsrA inh: 0; MsrA act: -1; ARFGAP1 inhibitor: 34*; ASAP1 GAP conf: 37*; ARFGAP1 inh conf: 45*

How did CCN(CC)c1ccc(C(=C2C=CC(=[N+](CC)CC)C=C2)c2ccc(S(=O)(=O)O)cc2S(=O)(=O)[O-])cc1 do in these assays?
ASAP1 inh: 119*; MsrA inh: 0; MsrA act: -2; ARFGAP1 inhibitor: 121*; ASAP1 GAP conf: 118*; ARFGAP1 inh conf: 132*

What do the screens show for `O=C(O)c1ccc(Nc2nc(-c3cc4ccccc4oc3=O)cs2)cc1O`?
ASAP1 inh: 25*; MsrA inh: 3; MsrA act: -6; ARFGAP1 inhibitor: 27*; ASAP1 GAP conf: 33*; ARFGAP1 inh conf: 45*

How did O=C(c1ccccc1)c1ccc2nc(-c3ccc(NC(=O)c4ccccc4F)cc3)[nH]c2c1 do in these assays?
ASAP1 inh: -2; MsrA inh: 3; MsrA act: 1; ARFGAP1 inhibitor: -6

How did O=C(Nc1ccc2oc(-c3cccnc3)nc2c1)c1ccc2c(c1)OCCO2 do in these assays?
ASAP1 inh: 27*; MsrA inh: 1; MsrA act: -2; ARFGAP1 inhibitor: 42*; ASAP1 GAP conf: 38*; ARFGAP1 inh conf: 114*

What do the screens show for `COc1ccc(C(=O)N/N=C/c2cn[nH]c2-c2ccc(OC)cc2OC)cc1`?
ASAP1 inh: 29*; MsrA inh: 1; MsrA act: -5; ARFGAP1 inhibitor: 4; ASAP1 GAP conf: 19

Results for COc1ccc(Cl)cc1C(=O)Nc1cccc(-c2ccc3nncn3n2)c1 ?
ASAP1 inh: 191*; MsrA inh: 1; MsrA act: -9; ARFGAP1 inhibitor: active; ASAP1 GAP conf: 196*; ARFGAP1 inh conf: active

What do the screens show for `Cc1[nH][nH]c(=O)c1C(c1ccc(-c2ccc(Cl)c(C(=O)O)c2)o1)c1c(C)[nH][nH]c1=O`?
ASAP1 inh: 42*; MsrA inh: 3; MsrA act: -2; ARFGAP1 inhibitor: 25*; ASAP1 GAP conf: 11; ARFGAP1 inh conf: -2

Results for COc1ccc(C(C)=O)cc1COC(=O)CSCC(=O)Nc1ccc(C)cc1 ?
ASAP1 inh: 7; MsrA inh: 2; MsrA act: -2; ARFGAP1 inhibitor: 5

How did Nc1nc2ccccc2n1/N=C/c1cccnc1 do in these assays?
ASAP1 inh: 2; MsrA inh: 2; MsrA act: -5; ARFGAP1 inhibitor: 18

Bioassay records (PubChem)
